# According to ChEMBL document CHEMBL4699411, “A3- and A2B-nitrocorroles: synthesis and antiviral activity evaluation against human cytomegalovirus infection” (RSC Med Chem, 2020):
# Active and inactive are the calls of the source. The rule behind the calls is not given here.
# Assays:
# [1] = Cytotoxicity against human ARPE-19 cells assessed as reduction in nuclei count measured after 10 days for Hoechst 33342 staining based microscopic analysis; assay type: cell-based; conditions: time 10 day
# Outline: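 ARPE-19 epithelial cells seeded at 8k/well in complete DMEM with 10% FBS and treated with increasing compound concentrations 24 h later. Incubated 10 days at 37 °C. Formalin-fixed, stained with Hoechst 33342 (1 μg mL–1), and nuclei counted by high-content imaging. Counts normalized to DMSO wells. CC50 is the concentration reducing nuclei count by 50%. Mean of two wells ± SD.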
# [2] = Cytotoxicity against human MRC5 cells assessed as reduction in nuclei count measured after 6 days for Hoechst 33342 staining based microscopic analysis; assay type: cell-based; conditions: time 6 day
# Outline: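 MRC-5 fibroblasts seeded at 8k/well in complete DMEM with 10% FBS and treated 24 h later with increasing compound concentrations. Incubated 6 days at 37 °C, 5% CO2. Formalin-fixed, Hoechst 33342 (1 μg mL–1) stained, and nuclei counted by high-content imaging. Counts normalized to DMSO wells. CC50 is the concentration halving the nuclei count. Mean of two wells ± SD.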
# Human betaherpesvirus 5 [3] = test: Antiviral activity against Human cytomegalovirus infected in ARPE-19 cells measured after 10 days by fluorescence based microscopic analysis; assay type: functional, cell-based
# Outline: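 Cells were ARPE-19 in phenol red-free DMEM with 10% FBS, seeded 8k/well. At 24 h they received a range of compound concentrations and hCMV ANCHOR at MOI 10, then were fixed 10 days post infection. Imaging scored infection rate (fluorescent/total cells) and ANCHOR spot intensity over ≥1000 cells/well, normalized to DMSO and used to derive IC50; mean of three wells ± SD.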
# Human betaherpesvirus 5 [4] = test: Antiviral activity against Human cytomegalovirus infected in MRC5 cells measured after 6 days by fluorescence based microscopic analysis; assay type: functional, cell-based
# Outline: (§1)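 MRC-5 primary fibroblasts in phenol red-free DMEM with 10% FBS were seeded 8k/well. At 24 h they were treated with compound, infected with hCMV ANCHOR at MOI 1, and fixed 6 days post infection. High-content imaging gave infection rate (fluorescent/total cells) and replication (integrated ANCHOR spot intensity) over ≥1000 cells/well, normalized to DMSO; mean of three wells ± SD.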
# [5] = Selectivity index, ratio of CC50 for human ARPE-19 cells assessed as reduction in nuclei count measured after […] 33342 staining based microscopic analysis to EC50 Human cytomegalovirus infected in ARPE-19 cells measured after 10 days by microscopic analysis; assay type: toxicity, cell-based; conditions: read-out: Ratio CC50/EC50
# Outline: (§2)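 CC50 comes from Hoechst nuclei counts after compound treatment, normalized to DMSO. IC50 comes from hCMV ANCHOR infection at MOI 1 in MRC-5 (read 6 dpi) or MOI 10 in ARPE-19 (read 10 dpi). Infection rate is fluorescent cells over total cells, from at least 1000 cells per well, in triplicate wells. SI is CC50 divided by IC50.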
# [6] = Selectivity index, ratio of CC50 for human MRC5 cells assessed as reduction in nuclei count measured after 6 days for Hoechst 33342 staining based microscopic analysis to EC50 Human cytomegalovirus infected in MRC5 cells measured after 6 days by microscopic analysis; assay type: toxicity, cell-based; conditions: time 6 day, read-out: Ratio CC50/EC50; outline: as §2
# Human betaherpesvirus 5 [7] = test: Antiviral activity against Human cytomegalovirus harboring ANCHOR infected in ARPE-19 cells assessed as reduction in viral infection measured after 10 days by microscopic analysis relative to control; conditions: time 10.0 day
# Human betaherpesvirus 5 [8] = test: Antiviral activity against Human cytomegalovirus harboring ANCHOR infected in MRC5 cells assessed as reduction in viral infection at measured after 6 days by microscopic analysis relative to control; assay type: functional, cell-based; conditions: time 6.0 day; outline: as §1
# Human betaherpesvirus 5 [9] = test: Antiviral activity against Human cytomegalovirus infected in MRC5 cells assessed as reduction in viral plaque at 1.25 uM measured after 6 days by microscopic analysis; assay type: functional, cell-based; conditions: time 6.0 day
# Outline: (§3)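 MRC-5 fibroblasts seeded at 8k cells/well and infected 24 h later with fluorescent hCMV ANCHOR strain at MOI 1, with compound added at increasing concentrations. Cultured 6 days, fixed with formalin, nuclei stained with Hoechst, and imaged by high-content microscopy. Fluorescent plaques and replication centres were scored against DMSO-treated cells.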
# Human betaherpesvirus 5 [10] = test: Antiviral activity against Human cytomegalovirus infected in MRC5 cells assessed as reduction in viral plaque at 2.5 uM measured after 6 days by microscopic analysis relative to control; assay type: functional; design: scale not given: the % may be the effect or the level left; conditions: time 6 day
# Outline: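 Compound-treated MRC-5 fibroblasts were infected with hCMV ANCHOR at MOI 1, fixed 6 days post infection and imaged by fluorescence microscopy. Fluorescent viral plaques and replication centres were compared against vehicle (DMSO)-treated wells.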
# Human betaherpesvirus 5 [11] = test: Antiviral activity against Human cytomegalovirus infected in MRC5 cells assessed as reduction in viral plaque at 0.3 uM measured after 6 days by microscopic analysis; assay type: functional, cell-based; conditions: time 6.0 day; outline: as §3
# Human betaherpesvirus 5 [12] = test: Antiviral activity against Human cytomegalovirus harboring ANCHOR infected in MRC5 cells assessed as reduction in viral infection at 0.75 uM measured after 6 days by microscopic analysis relative to control; assay type: functional; design: scale not given: the % may be the effect or the level left; conditions: time 6 day; outline: as §1
# Human betaherpesvirus 5 [13] = test: Antiviral activity against Human cytomegalovirus harboring ANCHOR infected in ARPE-19 cells assessed as reduction in viral replication at 0.75 uM measured after 6 days by microscopic analysis relative to control; assay type: functional; conditions: time 6 day
# Outline: (§4)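 ARPE-19 epithelial cells grown in phenol red-free DMEM with 10% FBS, seeded 8k/well. After 24 h they were treated with compound and infected with hCMV ANCHOR (fluorescently labelled viral DNA) at MOI 10, then fixed 6 days post infection. High-content imaging scored infection rate (fluorescent/total cells) and replication (integrated ANCHOR spot intensity) over ≥1000 cells/well, normalized to DMSO; mean of three wells ± SD.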
# Human betaherpesvirus 5 [14] = test: Antiviral activity against Human cytomegalovirus harboring ANCHOR infected in MRC5 cells assessed as reduction in viral replication at 0.75 uM measured after 6 days by microscopic analysis relative to control; assay type: functional; design: scale not given: the % may be the effect or the level left; conditions: time 6 day; outline: as §1
# Human betaherpesvirus 5 [15] = test: Antiviral activity against Human cytomegalovirus harboring ANCHOR infected in MRC5 cells assessed as reduction in virus-induced cytopathic effect; assay type: functional, cell-based
# Human betaherpesvirus 5 [16] = test: Antiviral activity against Human cytomegalovirus harboring ANCHOR infected in ARPE-19 cells assessed as reduction in viral infection at 0.75 uM measured after 6 days by microscopic analysis relative to control; assay type: functional; conditions: time 6 day; outline: as §4
# [17] = Human betaherpesvirus 5, ARPE-19, 240 h, read-out: IC50
# [18] = Human betaherpesvirus 5, MRC5, 144 h, read-out: IC50
SMILES,CC50 at 240 h [1],CC50 at 144 h [2],IC50 (Human betaherpesvirus 5 [3]; arpe-19),IC50 (Human betaherpesvirus 5 [4]; mrc5),IC50 (Human betaherpesvirus 5 [3]; [17]),IC50 (Human betaherpesvirus 5 [4]; [18]),selectivity ratio [5],selectivity ratio at 144 h [6],other results
O=[N+]([O-])c1cc(-c2c3nc(c4ccc([nH]4)c(-c4cc([N+](=O)[O-])c(Br)cc4F)c4ccc([nH]4)c(-c4cc([N+](=O)[O-])c(Br)cc4F)c4ccc2[nH]4)C=C3)c(F)cc1Br,> 50 µM,> 50 µM,Not Active,Not Active,–,–,–,–,–
O=[N+]([O-])c1ccc(-c2c3nc(c4ccc([nH]4)c(-c4ccc([N+](=O)[O-])cc4F)c4ccc([nH]4)c(-c4ccc([N+](=O)[O-])cc4F)c4ccc2[nH]4)C=C3)c(F)c1,5.3 µM,3.4 µM,–,–,0.25 µM,0.7 µM,21.2,4.5,–
O=[N+]([O-])c1cccc(-c2c3nc(c4ccc([nH]4)c(-c4cccc([N+](=O)[O-])c4)c4ccc([nH]4)c(-c4ccccc4)c4ccc2[nH]4)C=C3)c1,> 50 µM,> 50 µM,Not Active,Not Active,–,–,–,–,–
O=[N+]([O-])c1ccc(F)cc1-c1c2nc(c3ccc([nH]3)c(-c3cc(F)ccc3[N+](=O)[O-])c3ccc([nH]3)c(-c3cc(F)ccc3[N+](=O)[O-])c3ccc1[nH]3)C=C2,> 50 µM,> 50 µM,–,–,5.2 µM,7.1 µM,> 10,> 7,–
O=[N+]([O-])c1cc(F)ccc1-c1c2nc(c3ccc([nH]3)c(-c3ccc(F)cc3[N+](=O)[O-])c3ccc([nH]3)c(-c3ccc(F)cc3[N+](=O)[O-])c3ccc1[nH]3)C=C2,> 50 µM,> 50 µM,–,–,4.3 µM,3 µM,> 11,> 16,Activity (Human betaherpesvirus 5 [7]): Dose-dependent effect; Activity (Human betaherpesvirus 5 [8]): Dose-dependent effect
CN(C)c1ccc(-c2c3nc(c4ccc([nH]4)c(-c4ccc(N(C)C)cc4[N+](=O)[O-])c4ccc([nH]4)c(-c4ccc(N(C)C)cc4[N+](=O)[O-])c4ccc2[nH]4)C=C3)c([N+](=O)[O-])c1,> 50 µM,> 50 µM,Not Active,Not Active,–,–,–,–,–
O=[N+]([O-])c1ccc(F)c(-c2c3nc(c4ccc([nH]4)c(-c4c(F)ccc([N+](=O)[O-])c4F)c4ccc([nH]4)c(-c4c(F)ccc([N+](=O)[O-])c4F)c4ccc2[nH]4)C=C3)c1F,9.8 µM,8.77 µM,–,–,0.31 µM,0.86 µM,31.6,10.2,–
O=[N+]([O-])c1cccc(-c2c3nc(c4ccc([nH]4)c(-c4cccc([N+](=O)[O-])c4F)c4ccc([nH]4)c(-c4cccc([N+](=O)[O-])c4F)c4ccc2[nH]4)C=C3)c1F,> 50 µM,> 50 µM,–,–,0.6 µM,1.8 µM,> 82,> 27,Activity (Human betaherpesvirus 5 [9]): Active; Activity (Human betaherpesvirus 5 [7]): Dose-dependent effect; Activity (Human betaherpesvirus 5 [10]): 100%; Activity (Human betaherpesvirus 5 [8]): Dose-dependent effect
O=[N+]([O-])c1cc(-c2c3nc(c4ccc([nH]4)c(-c4ccc(F)c([N+](=O)[O-])c4)c4ccc([nH]4)c(-c4ccc(F)c([N+](=O)[O-])c4)c4ccc2[nH]4)C=C3)ccc1F,> 50 µM,> 50 µM,Not Active,Not Active,–,–,–,–,–
O=[N+]([O-])c1cccc(-c2c3nc(c4ccc([nH]4)c(-c4cccc([N+](=O)[O-])c4)c4ccc([nH]4)c(-c4ccc(F)c([N+](=O)[O-])c4)c4ccc2[nH]4)C=C3)c1,> 50 µM,> 50 µM,–,Not Active,5 µM,–,> 10,–,–
O=[N+]([O-])c1ccc(-c2c3nc(c4ccc([nH]4)c(-c4ccc([N+](=O)[O-])c(F)c4)c4ccc([nH]4)c(-c4ccc([N+](=O)[O-])c(F)c4)c4ccc2[nH]4)C=C3)cc1F,> 50 µM,> 50 µM,Not Active,Not Active,–,–,–,–,–
O=[N+]([O-])c1cc(F)cc(-c2c3nc(c4ccc([nH]4)c(-c4cc(F)cc([N+](=O)[O-])c4)c4ccc([nH]4)c(-c4cc(F)ccc4[N+](=O)[O-])c4ccc2[nH]4)C=C3)c1,16.5 µM,18 µM,–,Not Active,0.32 µM,–,51,–,–
O=[N+]([O-])c1cc(F)cc(-c2c3ccc([nH]3)c(-c3cc(F)ccc3[N+](=O)[O-])c3nc(c4ccc([nH]4)c(-c4cc(F)ccc4[N+](=O)[O-])c4ccc2[nH]4)C=C3)c1,> 50 µM,> 50 µM,–,–,0.22 µM,2 µM,> 227,> 25,Activity (Human betaherpesvirus 5 [11]): Active; Activity (Human betaherpesvirus 5 [9]): Active; Activity (Human betaherpesvirus 5 [7]): Dose-dependent effect; Activity (Human betaherpesvirus 5 [8]): Dose-dependent effect
O=[N+]([O-])c1ccc(Cl)cc1-c1c2nc(c3ccc([nH]3)c(-c3cc(Cl)ccc3[N+](=O)[O-])c3ccc([nH]3)c(-c3cc(Cl)ccc3[N+](=O)[O-])c3ccc1[nH]3)C=C2,> 50 µM,> 50 µM,Not Active,Not Active,–,–,–,–,–
O=[N+]([O-])c1cc(C(F)(F)F)ccc1-c1c2nc(c3ccc([nH]3)c(-c3ccc(C(F)(F)F)cc3[N+](=O)[O-])c3ccc([nH]3)c(-c3ccc(C(F)(F)F)cc3[N+](=O)[O-])c3ccc1[nH]3)C=C2,> 50 µM,> 50 µM,–,–,5 µM,2.8 µM,> 10,> 17,–
O=[N+]([O-])c1ccc(F)c(-c2c3nc(c4ccc([nH]4)c(-c4cc([N+](=O)[O-])ccc4F)c4ccc([nH]4)c(-c4cc([N+](=O)[O-])ccc4F)c4ccc2[nH]4)C=C3)c1,50 µM,3.7 µM,–,–,1.3 µM,1.5 µM,39,2.4,Activity (Human betaherpesvirus 5 [12]): 60%; fold change (FC) (Human betaherpesvirus 5 [13]): 5; Activity (Human betaherpesvirus 5 [14]): 80%; Activity (Human betaherpesvirus 5 [15]): Active; fold change (FC) (Human betaherpesvirus 5 [16]): 10
O=[N+]([O-])c1cc(F)cc(-c2c3nc(c4ccc([nH]4)c(-c4cc(F)cc([N+](=O)[O-])c4)c4ccc([nH]4)c(-c4cc(F)cc([N+](=O)[O-])c4)c4ccc2[nH]4)C=C3)c1,> 50 µM,> 50 µM,–,Not Active,1.9 µM,–,> 26,–,–
